Activity calls are given as the source filed them. The calls are words filed in the database; no cut-off is given here.
What was measured:
[1] = system: SK-BR-3; assay: Antiproliferative activity against human SKBR3 cells at 0.1 to 10 uM after 72 hrs by MTT assay; type: functional, cell-based
Outline: (§1)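 Monolayer cells in DMEM with 10% FBS, 2 mM L-glutamine, penicillin and streptomycin at 37 °C, 5% CO2. Seeded at 3000-6000 cells/well by doubling time on day 0. Five 10-fold dilutions (0.01–100 µM) were added and incubated 72 h. MTT read-out, converted to percentage growth. IC50 by linear regression between bracketing concentrations. Quadruplicate points, three independent experiments, ANOVA/Tukey p<0.05.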

[2] = system: HeLa; assay: Antiproliferative activity against human HeLa cells at 0.1 to 10 uM after 72 hrs by MTT assay; type: functional, cell-based; outline: as §1
[3] = system: SW-620; assay: Antiproliferative activity against human SW620 cells at 0.1 to 10 uM after 72 hrs by MTT assay; type: functional, cell-based; outline: as §1
[4] = system: SW-620; assay: Antiproliferative activity against human SW620 cells after 72 hrs by MTT assay; type: functional, cell-based; settings: Homo sapiens, SW-620, 72 h; outline: as §1
[5] = system: SK-BR-3; assay: Cytostatic activity against human SKBR3 cells at 1 to 10 uM after 72 hrs by MTT assay; type: functional, cell-based
Outline: (§2)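 Monolayers in DMEM with 10% FBS, 2 mM L-glutamine, penicillin and streptomycin (37 °C, 5% CO2) were seeded at 3000–6000 cells/well on day 0. Five 10-fold dilutions (0.01–100 µM) were added, followed by 72-h incubation and MTT read-out. Absorbances were converted to percentage growth by the NIH formulae. Each point was run in quadruplicate in three experiments; ANOVA with Tukey test.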

[6] = system: WI-38; assay: Antiproliferative activity against human WI38 cells after 72 hrs by MTT assay; type: cell-based; settings: Homo sapiens, WI-38, 72 h; outline: as §1
[7] = system: MCF7; assay: Antiproliferative activity against human MCF7 cells after 72 hrs by MTT assay; type: functional, cell-based; settings: Homo sapiens, MCF7, 72 h; outline: as §1
[8] = system: SK-BR-3; assay: Antiproliferative activity against human SKBR3 cells after 72 hrs by MTT assay; type: functional, cell-based; settings: Homo sapiens, SK-BR-3, 72 h; outline: as §1
[9] = system: MCF7; assay: Antiproliferative activity against human MCF7 cells at 0.1 to 10 uM after 72 hrs by MTT assay; type: functional, cell-based; outline: as §1
[10] = system: WI-38; assay: Cytostatic activity against human WI38 cells at 1 to 10 uM after 72 hrs by MTT assay; type: ADME, cell-based; settings: wi-38, 72 h; outline: as §2
[11] = system: WI-38; assay: Antiproliferative activity against human WI38 cells at 0.1 to 10 uM after 72 hrs by MTT assay; type: cell-based; settings: wi-38, 72 h; outline: as §1
[12] = system: HeLa; assay: Antiproliferative activity against human HeLa cells after 72 hrs by MTT assay; type: functional, cell-based; settings: Homo sapiens, HeLa, 72 h; outline: as §1
[13] = system: HEp-2; assay: Cytostatic activity against human Hep2 cells at 1 to 10 uM after 72 hrs by MTT assay; type: functional, cell-based; outline: as §2
[14] = system: SW-620; assay: Cytostatic activity against human SW620 cells at 1 to 10 uM after 72 hrs by MTT assay; type: functional, cell-based; outline: as §2
[15] = system: MCF7; assay: Cytostatic activity against human MCF7 cells at 1 to 10 uM after 72 hrs by MTT assay; type: functional, cell-based; outline: as §2
[16] = system: MIA PaCa-2; assay: Antiproliferative activity against human MIAPaCa2 cells at 0.1 to 10 uM after 72 hrs by MTT assay; type: functional, cell-based; outline: as §1
[17] = system: HEp-2; assay: Antiproliferative activity against human Hep2 cells at 0.1 to 10 uM after 72 hrs by MTT assay; type: functional, cell-based; outline: as §1
[18] = system: MIA PaCa-2; assay: Cytostatic activity against human MIAPaCa2 cells at 1 to 10 uM after 72 hrs by MTT assay; type: functional, cell-based; outline: as §2
[19] = system: MIA PaCa-2; assay: Antiproliferative activity against human MIAPaCa2 cells after 72 hrs by MTT assay; type: functional, cell-based; settings: Homo sapiens, MIA PaCa-2, 72 h; outline: as §1
[20] = system: HeLa; assay: Cytostatic activity against human HeLa cells at 1 to 10 uM after 72 hrs by MTT assay; type: functional, cell-based; outline: as §2
[21] = system: HEp-2; assay: Antiproliferative activity against human Hep2 cells after 72 hrs by MTT assay; type: functional, cell-based; settings: Homo sapiens, HEp-2, 72 h; outline: as §1
[22] = system: Nucleic Acid; assay: Binding affinity to calf thymus DNA assessed as change in melting temperature at compound to polynucleotide ratio of 0.5 by UV-VIS spectroscopic analysis; type: nucleic-acid assay; settings: Bos taurus
Outline: (§3)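 ct-DNA alone or with compound at set r = [compound]/[polynucleotide], in cacodylate buffer pH 7.0, I = 0.05 mol dm^-3. Absorbance at 260 nm followed against temperature, ligand absorbance subtracted, curves normalized. Tm is the transition midpoint, from the first-derivative maximum or by tangent method. ΔTm = Tm(complex) − Tm(free DNA), mean of ≥2 runs, error ±0.5 °C.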

[23] = system: Nucleic Acid; assay: Binding affinity to calf thymus DNA assessed as change in melting temperature at compound to polynucleotide ratio of 0.3 by UV-VIS spectroscopic analysis; type: nucleic-acid assay; settings: Bos taurus; outline: as §3
[24] = system: Nucleic Acid; assay: Binding affinity to calf thymus DNA assessed as hypochromic changes at 343 nm wavelength by UV-Vis spectrophotometric titrations; type: nucleic-acid assay; settings: Bos taurus
Outline: (§4)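 UV/Vis titration: aliquots of ct-DNA (concentration as phosphate) added to compound solution in sodium cacodylate buffer pH 7.0, I = 0.05 mol dm^-3, 1 cm quartz cuvettes. Hypochromism followed at band maxima. Compound absorbance linear up to 2.0 × 10^-5 mol dm^-3. Binding data fitted by the Scatchard equation.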

[25] = system: Nucleic Acid; assay: Binding affinity to calf thymus DNA assessed as appearance of weak, negative induced CD band at > 300 nm wavelength by circular dichroism spectroscopy; type: nucleic-acid assay; settings: Bos taurus
Outline: (§5)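 CD spectra of ct-DNA (1.0 × 10^-5 mol dm^-3, as phosphate) titrated with compound at 25 °C. Sodium cacodylate buffer pH 7.0, I = 0.05 mol dm^-3, 1 cm quartz cuvette. DNA band (~274–275 nm) and induced bands above 300 nm followed versus r = [compound]/[ct-DNA].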

[26] = system: Nucleic Acid; assay: Binding affinity to calf thymus DNA assessed as hypochromic changes at 330 nm wavelength by UV-Vis spectrophotometric titrations; type: nucleic-acid assay; settings: Bos taurus; outline: as §4
[27] = system: Nucleic Acid; assay: Binding affinity to calf thymus DNA assessed as change in melting temperature at compound to polynucleotide ratio of 0.1 by UV-VIS spectroscopic analysis; type: nucleic-acid assay; settings: Bos taurus; outline: as §3
[28] = system: Nucleic Acid; assay: Binding affinity to calf thymus DNA assessed as change in melting temperature at compound to polynucleotide ratio of 0.2 by UV-VIS spectroscopic analysis; type: nucleic-acid assay; settings: Bos taurus; outline: as §3
[29] = system: Nucleic Acid; assay: Binding affinity to calf thymus DNA assessed as UV/Vis spectral change at compound to DNA ratio of 0.24 by UV/Vis titrations; settings: Bos taurus
[30] = system: Nucleic Acid; assay: Binding affinity to calf thymus DNA assessed as appearance of weak, negative CD band at 325 nm wavelength by circular dichroism spectroscopy; type: nucleic-acid assay; settings: Bos taurus; outline: as §5
[31] = system: Nucleic Acid; assay: Binding affinity to calf thymus DNA assessed as hypochromic changes at 360 nm wavelength by UV-Vis spectrophotometric titrations; type: nucleic-acid assay; settings: Bos taurus; outline: as §4
[32] = system: Nucleic Acid; assay: Binding affinity to calf thymus DNA assessed as hypochromic changes at 342 nm wavelength by UV-Vis spectrophotometric titrations; type: nucleic-acid assay; settings: Bos taurus; outline: as §4
[33] = system: Nucleic Acid; assay: Binding affinity to calf thymus DNA assessed as hypochromic changes at 327 nm wavelength by UV-Vis spectrophotometric titrations; type: nucleic-acid assay; settings: Bos taurus; outline: as §4
[34] = system: Nucleic Acid; assay: Binding affinity to calf thymus DNA assessed as fluorescence quenching at compound to DNA ratio of 0.20 by fluorimetric titrations; type: nucleic-acid assay; settings: Bos taurus
Outline: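 Fluorimetric titration: portions of ct-DNA (sonicated, filtered, concentration as phosphate) added to compound in cacodylate buffer pH 7.0, I = 0.05 mol dm^-3. Emission 350–600 nm, sample absorbance <0.05 at excitation, mostly DNA excess (r < 0.1). Ks and n = [bound compound]/[DNA phosphate] by non-linear least-squares Scatchard fitting.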

[35] = system: Nucleic Acid; assay: Binding affinity to calf thymus DNA assessed as appearance of weak positive CD band at compound to DNA ratio of > 0.3 and 350 to 400 nm wavelength by circular dichroism spectroscopy; type: nucleic-acid assay; settings: Bos taurus; outline: as §5

Row | SMILES | IC50 [4] | Activity [5] | IC50 [6] | IC50 [7] | IC50 [8] | Activity [10] | IC50 [12] | Activity [13] | Activity [14] | Activity [15] | Activity [18] | IC50 [19] | Activity [20] | IC50 [21] | ΔTm [22] | ΔTm [23] | ΔTm [27] | ΔTm [28] | further results
1 | Brc1cnc2nc3ccc4ccc(C5=NCCN5)cc4n3c2c1.Cl | 3.67 µM | Active | 3.71 µM | 8.43 µM | 5.52 µM | Toxic | 1.1 µM | Active | Active | Active | Active | 4.74 µM | Active | 4.01 µM |  |  |  |  | Activity [1]: Active; Activity [2]: Active; Activity [3]: Active; Activity [9]: Active; Activity [11]: Toxic; Activity [16]: Active; Activity [17]: Active
2 | Nc1ccc2c(ccc3nc4ncccc4n32)c1 |  | Active |  |  |  |  |  | Active | Active | Active | Active |  | Active |  | 1.3 °C | 0.2 °C | 0.7 °C | 1.4 °C | Activity [24]: 18%; Activity [25]: inactive; Activity [26]: 26%; log Ks [29]: 4.6
3 | C[n+]1cccc2c1nc1ccc3ccccc3n12.[I-] | 14.8 µM | Active | 6.27 µM | 7.56 µM | 3.51 µM | Toxic | 7.52 µM | Active | Active | Active | Active | 8.56 µM | Active | 13.2 µM | 6.1 °C | 4.25 °C | 1.6 °C | 2.6 °C | Activity [30]: Active; Activity [31]: 38%; Activity [32]: 37%; Activity [33]: 28%; log Ks [34]: 4.9; Activity [35]: Active

From ChEMBL document CHEMBL1806443, “Novel imidazo[4,5-b]pyridine and triaza-benzo[c]fluorene derivatives: synthesis, antiproliferative activity and DNA binding studies” (Eur J Med Chem, 2011)
